Test results from ChEMBL document CHEMBL3091449, “Synthesis and antimicrobial profile of N-substituted imidazolium oximes and their monoquaternary salts against multidrug resistant bacteria” (2013).

Key:
Format in all cases: functional
Clostridium perfringens [1] = assay: Antibacterial activity against Clostridium perfringens FNSST 4999 after 18 to 24 hrs by two-fold broth microdilution assay
In short: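 CLSI two-fold broth microdilution. Compounds dissolved in DMSO, 10 mg/mL stock, serially diluted to 400–0.09 µg/mL in Mueller Hinton broth. Wells inoculated with 10^6 CFU/mL bacteria and incubated 18–24 h at 37 °C. 0.2 mg/mL INT added for 30 min. MIC taken as the lowest concentration with no visible growth or pink colour. Triplicate.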

Staphylococcus aureus [2] = assay: Antibacterial activity against Staphylococcus aureus ATCC 25923 assessed as diameter of zone of inhibition at 250 ug/disc after 24 hrs by disc diffusion method; details: ATCC 25923, 24 h, read-out: DIZ
In short: (§1)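 Bacteria were grown overnight at 37 °C in TSB to about 10^6 cfu/mL, and 100 µL was spread on Mueller Hinton agar. Sterile 6 mm discs were each loaded with 25 µL of a 10 mg/mL stock in 96% ethanol, giving 250 µg/disc. Ethanol served as the negative control. Plates were incubated 24 h at 37 °C. Inhibition zone diameter was measured including the disc, in triplicate, as mean ± SE.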

Enterococcus faecalis [3] = assay: Antibacterial activity against Enterococcus faecalis ATCC 29212 assessed as diameter of zone of inhibition at 250 ug/disc after 24 hrs by disc diffusion method; details: ATCC 29212, 24 h, read-out: DIZ; in short: as §1
Clostridium perfringens [4] = assay: Antibacterial activity against Clostridium perfringens FNSST 4999 assessed as diameter of zone of inhibition at 250 ug/disc after 24 hrs by disc diffusion method; details: FNSST 4999, 24 h, read-out: DIZ
In short: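 Disc diffusion per CLSI: 100 µL of 10^6 cfu/mL bacterial suspension spread on Mueller Hinton agar. 6 mm discs loaded with 25 µL of 10 mg/mL compound stock in 96% ethanol (250 µg/disc); ethanol as negative control. Incubated 24 h at 37 °C. Inhibition zone diameter measured in mm including the disc, triplicate, reported as mean ± SE.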

Aeromonas hydrophila [5] = assay: Antibacterial activity against Aeromonas hydrophila FNSST 014 after 18 to 24 hrs by two-fold broth microdilution assay
In short: (§2)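 CLSI two-fold broth microdilution was used. Compounds were dissolved in DMSO, brought to 10 mg/mL in medium, then serially diluted in Mueller Hinton broth over 400–0.09 µg/mL. Overnight MHB cultures were diluted to 10^6 CFU/mL, and 10 µL was added per well. Plates were incubated 18–24 h at 37 °C, then 0.2 mg/mL INT was added for 30 min at 37 °C. MIC was the lowest concentration with no visible growth or pink colour, triplicate.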

Klebsiella pneumoniae [6] = assay: Antibacterial activity against Klebsiella pneumoniae FNSST 011 after 18 to 24 hrs by two-fold broth microdilution assay; in short: as §2
Pseudomonas aeruginosa [7] = assay: Ratio of cefotaxime MIC to compound MIC for Pseudomonas aeruginosa FNSST 982
Escherichia coli [8] = assay: Antibacterial activity against Escherichia coli FNSST 982 assessed as diameter of zone of inhibition at 250 ug/disc after 24 hrs by disc diffusion method; details: FNSST 982, 24 h, read-out: DIZ; in short: as §1
Pseudomonas aeruginosa [9] = assay: Antibacterial activity against Pseudomonas aeruginosa FNSST 982 after 18 to 24 hrs by two-fold broth microdilution assay; in short: as §2
Enterococcus faecalis [10] = assay: Antibacterial activity against Enterococcus faecalis ATCC 29212 after 18 to 24 hrs by two-fold broth microdilution assay; in short: as §2
Escherichia coli [11] = assay: Antibacterial activity against Escherichia coli FNSST 982 after 18 to 24 hrs by two-fold broth microdilution assay; in short: as §2
Bacillus cereus [12] = assay: Antibacterial activity against Bacillus cereus ATCC 11778 after 18 to 24 hrs by two-fold broth microdilution assay; in short: as §2
Klebsiella pneumoniae [13] = assay: Antibacterial activity against Klebsiella pneumoniae FNSST 011 assessed as diameter of zone of inhibition at 250 ug/disc after 24 hrs by disc diffusion method; details: FNSST 011, 24 h, read-out: DIZ; in short: as §1
Pseudomonas aeruginosa [14] = assay: Ratio of gentamicin MIC to compound MIC for Pseudomonas aeruginosa FNSST 982
Aeromonas hydrophila [15] = assay: Antibacterial activity against Aeromonas hydrophila FNSST 014 assessed as diameter of zone of inhibition at 250 ug/disc after 24 hrs by disc diffusion method; details: FNSST 014, 24 h, read-out: DIZ; in short: as §1
Talaromyces funiculosus = assay: Antifungal activity against Penicillium funiculosum FNSST 3724 assessed as diameter of zone of inhibition at 250 ug/disc after 72 hrs by disc diffusion method; details: FNSST 3724, 72 h, read-out: DIZ
In short: (§3)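 Fungi were grown overnight at 30 °C in Sabouraud dextrose broth to 10^4 cfu/mL, and 100 µL was spread on Sabouraud dextrose agar. 6 mm discs carried 250 µg (25 µL of a 10 mg/mL stock in 96% ethanol), with ethanol as the negative control. Incubation was at 30 °C for 48 h (yeast) or 72 h (molds). Zone diameter was read including the disc, in triplicate, mean ± SE.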

Candida albicans = assay: Antifungal activity against Candida albicans ATCC 10231 assessed as diameter of zone of inhibition at 250 ug/disc after 48 hrs by disc diffusion method; details: ATCC 10231, 48 h, read-out: DIZ; in short: as §3
Staphylococcus aureus [16] = assay: Antibacterial activity against Staphylococcus aureus ATCC 25923 after 18 to 24 hrs by two-fold broth microdilution assay; in short: as §2
Bacillus cereus [17] = assay: Antibacterial activity against Bacillus cereus ATCC 11778 assessed as diameter of zone of inhibition at 250 ug/disc after 24 hrs by disc diffusion method; details: ATCC 11778, 24 h, read-out: DIZ; in short: as §1
Escherichia coli [18] = assay: Ratio of gentamicin MIC to compound MIC for Escherichia coli FNSST 982
Pseudomonas aeruginosa [19] = assay: Antibacterial activity against Pseudomonas aeruginosa FNSST 982 assessed as diameter of zone of inhibition at 250 ug/disc after 24 hrs by disc diffusion method; details: FNSST 982, 24 h, read-out: DIZ; in short: as §1
Aspergillus fumigatus = assay: Antifungal activity against Aspergillus fumigatus FNSST 3833 assessed as diameter of zone of inhibition at 250 ug/disc after 72 hrs by disc diffusion method; details: FNSST 3833, 72 h, read-out: DIZ; in short: as §3

**Q.** Which MIC (Clostridium perfringens [1]) does the source give for `Cc1ccc(-[n+]2ccn(Cc3ccccc3)c2/C=N/O)cc1.[Br-]` here?
**A.** 25 µg/mL

**Q.** What about the zone of inhibition at 250 µg/disc (Staphylococcus aureus [2]) of the same compound?
**A.** 18.4 mm

**Q.** What about the zone of inhibition at 250 µg/disc (Enterococcus faecalis [3]) of the same compound?
**A.** 14.5 mm

**Q.** And the zone of inhibition at 250 µg/disc (Clostridium perfringens [4])?
**A.** 20.7 mm

**Q.** And the MIC (Aeromonas hydrophila [5])?
**A.** 12.5 µg/mL

**Q.** What about the MIC (Klebsiella pneumoniae [6]) of the same compound?
**A.** 12.5 µg/mL

**Q.** And the Ratio (Pseudomonas aeruginosa [7])?
**A.** 115

**Q.** And the zone of inhibition at 250 µg/disc (Escherichia coli [8])?
**A.** 17.7 mm

**Q.** And the MIC (Pseudomonas aeruginosa [9])?
**A.** 0.14 µg/mL

**Q.** And the MIC (Enterococcus faecalis [10])?
**A.** 25 µg/mL

**Q.** What about the MIC (Escherichia coli [11]) of the same compound?
**A.** 3.12 µg/mL

**Q.** And the MIC (Bacillus cereus [12])?
**A.** 12.5 µg/mL

**Q.** And the zone of inhibition at 250 µg/disc (Klebsiella pneumoniae [13])?
**A.** 16.3 mm

**Q.** What about the Ratio (Pseudomonas aeruginosa [14]) of the same compound?
**A.** 450

**Q.** And the zone of inhibition at 250 µg/disc (Aeromonas hydrophila [15])?
**A.** 16.6 mm

**Q.** What about the zone of inhibition at 250 µg/disc (Talaromyces funiculosus) of the same compound?
**A.** 18.4 mm

**Q.** What about the zone of inhibition at 250 µg/disc (Candida albicans) of the same compound?
**A.** 20.8 mm

**Q.** What about the MIC (Staphylococcus aureus [16]) of the same compound?
**A.** 6.25 µg/mL

**Q.** What about the zone of inhibition at 250 µg/disc (Bacillus cereus [17]) of the same compound?
**A.** 12.2 mm

**Q.** What about the Ratio (Escherichia coli [18]) of the same compound?
**A.** 2.5

**Q.** And the zone of inhibition at 250 µg/disc (Pseudomonas aeruginosa [19])?
**A.** 20.6 mm

**Q.** What about the zone of inhibition at 250 µg/disc (Aspergillus fumigatus) of the same compound?
**A.** 20.3 mm
